Measured values taken from publication PMC4203514 (Autophagy, 2014).
Entries after “also recorded” stand apart in the source; their conditions may differ. Read-outs that look alike come from different tables or passages of the source.

Columns and labels:
[1] = Population pharmacokinetics of HCQ in whole blood; assay type: in vivo, human; details: for Vd/F: human, oral, Vc/F, apparent central volume of distribution
Method in brief: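 Whole blood was sampled in sodium heparin pre-dose and at 2, 4, 8 and 12 wk and 6 mo, then stored at −70 °C. Samples were assayed in duplicate by HPLC-MS/MS with a deuterated internal standard against a 1/x-weighted linear curve (1–5000 ng/mL; LLOQ 1.0 ng/mL). One- and two-compartment first-order models were fitted by nonlinear mixed-effects (Lindstrom-Bates) with log-normal inter-individual variability. Precision came from 1000 bootstrap runs, and individual parameters were used for profile simulations.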

[2] = tested on: glioma; details: cited from earlier work
[3] = tested on: patients with advanced solid tumors; assay type: in vivo, human
Method in brief: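 Open-label single-institution 3 + 3 escalation of the oral test compound only, starting at 200 mg daily, split twice daily about 12 h apart above 200 mg, up to 1200 mg. A 14 d monotherapy run-in preceded an oral alkylating agent at 150 mg/m2 daily for 7 of 14 d, in 28 d cycles. DLT was any at least possibly related grade ≥ 3 event in the first 6 wk. MTD was ≤ 1/6 patients with DLT.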

[4] = tested on: peripheral blood mononuclear cells; assay: Autophagic vacuole; assay type: in vivo, human; details: after 2 wk run-in of HCQ; baseline 2.19
[5] = tested on: peripheral blood mononuclear cells; assay: PK-PD CART analysis of HCQ peak concentration versus AV accumulation in PBMC; assay type: in vivo, human
Method in brief: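 Exploratory classification and regression trees analysis used 26 patients with complete PK and PD data. The target was change in PBMC AV count from baseline to 2 wk. Predictors were Cmin, Cmax and AUC, taken from model-simulated individual blood profiles. The PK-PD relationship was also examined after 4 wk of combined therapy. The Cmax threshold was tested by Kruskal-Wallis (medians) and Kolmogorov-Smirnov two-sample tests.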

[6] = tested on: patients with rheumatoid arthritis; details: 1200 mg/d HCQ (600 mg twice daily), after 6 wk; cited from earlier work
[7] = tested on: patients with advanced solid tumors; assay: Treatment-related adverse events by grade; assay type: in vivo, human
Method in brief: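 Patients who took at least one dose of the oral test compound, given with a dose-intense oral alkylating agent, were evaluable for toxicity. Adverse events were graded by NCI Common Toxicity Criteria v3.0, and haematological toxicities were attributed to the alkylating agent. Complete blood counts were done weekly for the first 6 wk and biweekly thereafter. Treatment ran in 28 d cycles.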

[8] = population PK, 1000 bootstrap runs
[9] = population PK, whole blood, 35 patients

Structure (SMILES): CCN(CCO)CCCC(C)Nc1ccnc2cc(Cl)ccc12 (centres unmarked) [HCQ, hydroxychloroquine]
- Vd/F ([1]; whole blood, bootstrap estimate, population PK, 1000 bootstrap runs): 500 L
- Vd/F ([1]; whole blood, model estimate, population PK, 35 patients): 486 L
- Cl/F, apparent oral clearance, bootstrap estimate [1, 8]: 10.085 L/h
- Ka, absorption rate constant, bootstrap estimate [1, 8]: 0.999 h⁻¹
- Vp/F, apparent peripheral volume of distribution, bootstrap estimate [1, 8]: 1400.415 L
- Cl/F, apparent oral clearance, model estimate [1, 9]: 9.975 L/h
- Ka, absorption rate constant, model estimate [1, 9]: 0.998 h⁻¹
- Vp/F, apparent peripheral volume of distribution, model estimate [1, 9]: 1406.52 L
- Time to steady-state HCQ blood concentration, on average ([1]; simulated for individual patients with final PK model, (16 d)): 400 h
- Myelosuppression ([2]; HCQ 800 mg with TMZ 75 mg/m^2 daily and brain radiation): all experienced grade 4 myelosuppression
- Maximal tolerated dose of HCQ ([2]; combined with TMZ 75 mg/m^2 daily for 6 wk with concomitant brain radiation): 600 mg daily
- Maximum tolerated dose (MTD) ([3]; HCQ up to 1200 mg/d combined with dose-intense TMZ 150 mg/m^2 daily for 7/14 d): No maximal tolerated dose; also recorded: not reached
- Recommended phase II dose (RPTD) ([3]; combined with dose-intense TMZ, dose level 5): 600 mg twice daily
- Dose-limiting toxicity ([3]; dose level 1 (HCQ 200 mg/day), three patients): no dose-limiting toxicity (DLT) was observed
- Dose-limiting toxicity ([3]; dose level 2 (HCQ 400 mg/day)): no DLT observed
- Serious adverse event ([3]; dose level 3 (HCQ 400 mg twice daily), patient on sotalol, within 8 d, attributed to dehydration and not to the study drug): third-degree heart block
- Dose-limiting toxicity ([3]; dose level 4 (HCQ 1000 mg/day), none in 3 additional patients): one grade 3 rash
- Dose-limiting toxicity ([3]; dose level 5 (HCQ 1200 mg/d), first cycle, none in expanded cohort): one patient experienced grade 3 nausea and vomiting
- Mean AV count per cell in PBMC [4]: 2.45
- Threshold HCQ Cmax that correlated with AV accumulation (CART) ([5]; after 2 wk of single agent HCQ, 26 patients): 1554 ng/mL
- Threshold HCQ Cmax for AV change (CART) ([5]; baseline to 4 wk of combined therapy (TMZ + HCQ), 21 patients): 856 ng/mL
- Median AV change from baseline to 2 wk ([5]; patients with Cmax above 1554 ng/mL (n = 18), IQR -0.45, 1.37): 0.89
- Median AV change from baseline to 2 wk ([5]; patients with Cmax below 1554 ng/mL (n = 8), IQR −1.35, 0.03): −0.21
- Dose-limiting toxicity as a single agent [6]: dose-limiting nausea
- Abdominal fullness G1/G2 ([7]; All patients, HCQ with TMZ): 2 (6) No. (%)
- Abdominal pain G1/G2 ([7]; All patients, HCQ with TMZ): 2 (6) No. (%)
- Anemia G1/G2 ([7]; All patients, HCQ with TMZ): 1 (3) No. (%)
- Anemia G3/G4 ([7]; All patients, HCQ with TMZ): 1 (3) No. (%)
- Anorexia G1/G2 ([7]; All patients, HCQ with TMZ): 13 (35) No. (%)
- Bradycardia G1/G2 ([7]; All patients, HCQ with TMZ): 2 (6) No. (%)
- Constipation G1/G2 ([7]; All patients, HCQ with TMZ): 8 (22) No. (%)
- Diarrhea G1/G2 ([7]; All patients, HCQ with TMZ): 9 (24) No. (%)
- Dizziness G1/G2 ([7]; All patients, HCQ with TMZ): 2 (6) No. (%)
- Dyspepsia G1/G2 ([7]; All patients, HCQ with TMZ): 2 (6) No. (%)
- Headaches G1/G2 ([7]; All patients, HCQ with TMZ): 3 (8) No. (%)
- Hypotension G1/G2 ([7]; All patients, HCQ with TMZ): 3 (8) No. (%)
- Leukopenia G3/G4 ([7]; All patients, HCQ with TMZ): 1 (3) No. (%)
- Lymphopenia G1/G2 ([7]; All patients, HCQ with TMZ): 5 (14) No. (%)
- Lymphopenia G3/G4 ([7]; All patients, HCQ with TMZ): 5 No. (%)
- Myalgias G1/G2 ([7]; All patients, HCQ with TMZ): 2 (6) No. (%)
- Nausea G1/G2 ([7]; All patients, HCQ with TMZ): 24 (65) No. (%)
- Nausea G3/G4 ([7]; All patients, HCQ with TMZ): 1 (3) No. (%)
- Neutropenia G3/G4 ([7]; All patients, HCQ with TMZ): 2 (6) No. (%)
- Pruritus G1/G2 ([7]; All patients, HCQ with TMZ): 4 (12) No. (%)
- Rash G1/G2 ([7]; All patients, HCQ with TMZ): 3 (8) No. (%)
- Rash G3/G4 ([7]; All patients, HCQ with TMZ): 1 (3) No. (%)
- Taste change G1/G2 ([7]; All patients, HCQ with TMZ): 2 (6) No. (%)
- Thrombocytopenia G1/G2 ([7]; All patients, HCQ with TMZ): 5 (14) No. (%)
- Thrombocytopenia G3/G4 ([7]; All patients, HCQ with TMZ): 2 (6) No. (%)
- Vomiting G3/G4 ([7]; All patients, HCQ with TMZ): 1 (3) No. (%)
- Abdominal fullness G1/G2 ([7]; HCQ 200 mg (n = 3) with TMZ): 1 (33) No. (%)
- Anorexia G1/G2 ([7]; HCQ 200 mg (n = 3) with TMZ): 1 (33) No. (%)
- Constipation G1/G2 ([7]; HCQ 200 mg (n = 3) with TMZ): 1 (33) No. (%)
- Fatigue G1/G2 ([7]; HCQ 200 mg (n = 3) with TMZ): 1 (33) No. (%)
- Lymphopenia G1/G2 ([7]; HCQ 200 mg (n = 3) with TMZ): 1 (33) No. (%)
- Lymphopenia G3/G4 ([7]; HCQ 200 mg (n = 3) with TMZ): 1 (33) No. (%)
- Nausea G1/G2 ([7]; HCQ 200 mg (n = 3) with TMZ): 1 (33) No. (%)
- Vomiting G1/G2 ([7]; HCQ 200 mg (n = 3) with TMZ): 1 (33) No. (%)
- Abdominal fullness G1/G2 ([7]; HCQ 400 mg (n = 4) with TMZ): 1 (25) No. (%)
